Results from ChEMBL document CHEMBL2429762, “Structure-activity relationship study of indole-2-carboxamides identifies a potent allosteric modulator for the cannabinoid receptor 1 (CB1)” (J Med Chem, 2013).
Blank lines part the entries; values can stand above or below the compound they belong to. The source made the active and inactive calls. The calls are words filed in the database; no cut-off is given here.

Key:
[1] = target: Cannabinoid receptor 1 (Homo sapiens) (UniProt P21554); experiment: Positive allosteric modulation of CB1 receptor (unknown origin) expressed in HEK293 cell membranes assessed as stimulation of [3H]CP55,940 binding after 60 mins by liquid scintillation counting analysis
How it was run: (§1)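 Nonspecific binding was taken with 1 μM unlabeled CP55,940. Samples were filtered on GF/C and counted by scintillation. Runs were in duplicate, ≥3 experiments. α and KB came from nonlinear regression to the allosteric ternary complex model, with [A] and KA fixed.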

[2] = target: Cannabinoid receptor 1 (Homo sapiens) (UniProt P21554); experiment: Allosteric modulation of CB1 receptor (unknown origin) expressed in HEK293 cell membranes assessed as stimulation of [3H]CP55,940 binding up to 32 uM after 60 mins by liquid scintillation counting analysis; how it was run: as §1
[3] = target: Cannabinoid receptor 1 (Homo sapiens) (UniProt P21554); experiment: Antagonist activity CB1 receptor (unknown origin) expressed in HEK293 cell membranes assessed as inhibition of CP55,940-induced [35S]GTPgammaS binding at 1 uM after 60 mins by liquid scintillation counting analysis relative to control; assay type: functional
How it was run: (§2)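 Wild-type CB1 HEK293 membranes (7.5 μg) were incubated 60 min at 30 °C in 50 mM Tris-HCl pH 7.4, 3 mM MgCl2, 0.2 mM EGTA, 100 mM NaCl, 0.1% BSA, 10 μM GDP and 0.1 nM [35S]GTPγS. CP55,940 was given at ≥9 concentrations (100 pM–100 μM), with or without modulator. Nonspecific binding was taken with 10 μM GTPγS. Samples were filtered and counted by scintillation. Runs were in duplicate, ≥3 experiments.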

[4] = target: Cannabinoid receptor 1 (Homo sapiens) (UniProt P21554); experiment: Antagonist activity CB1 receptor (unknown origin) expressed in HEK293 cell membranes assessed as inhibition of [35S]GTPgammaS binding after 60 mins by liquid scintillation counting analysis; assay type: functional
How it was run: (§3)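 Basal [35S]GTPγS binding was measured with no orthosteric agonist on wild-type CB1 HEK293 membranes (7.5 μg), 60 min at 30 °C. Buffer was Tris pH 7.4 with MgCl2, EGTA, NaCl and BSA, plus 5 μM GDP and 0.1 nM [35S]GTPγS, and modulator added. Nonspecific binding was taken with 10 μM GTPγS. Mock-transfected membranes gave the non-CB1 binding. Samples were filtered and counted by scintillation. Runs were in duplicate, ≥3 experiments; one-way ANOVA with Bonferroni test was applied.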

[5] = target: Cannabinoid receptor 1 (Homo sapiens) (UniProt P21554); experiment: Antagonist activity CB1 receptor (unknown origin) expressed in HEK293 cell membranes assessed as inhibition of CP55,940-induced [35S]GTPgammaS binding after 60 mins by liquid scintillation counting analysis; assay type: functional; how it was run: as §2
[6] = target: Cannabinoid receptor 1 (Homo sapiens) (UniProt P21554); experiment: Antagonist activity CB1 receptor (unknown origin) expressed in HEK293 cell membranes assessed as inhibition of [35S]GTPgammaS binding at 10 uM after 60 mins by liquid scintillation counting analysis; assay type: functional; how it was run: as §3
[7] = target: Cannabinoid receptor 1 (Homo sapiens) (UniProt P21554); experiment: Antagonist activity CB1 receptor (unknown origin) expressed in HEK293 cell membranes assessed as inhibition of CP55,940-induced [35S]GTPgammaS binding at 0.1 uM after 60 mins by liquid scintillation counting analysis (reference value: […] +/- […] fmol/mg); assay type: functional
[8] = target: Cannabinoid receptor 1 (Homo sapiens) (UniProt P21554); experiment: Antagonist activity CB1 receptor (unknown origin) expressed in HEK293 cell membranes assessed as inhibition of CP55,940-induced [35S]GTPgammaS binding at 10 uM after 60 mins by liquid scintillation counting analysis relative to control; assay type: functional; how it was run: as §2
[9] = target: Cannabinoid receptor 1 (Homo sapiens) (UniProt P21554); experiment: Antagonist activity CB1 receptor (unknown origin) expressed in HEK293 cell membranes assessed as inhibition of CP55,940-induced [35S]GTPgammaS binding at 3.2 uM after 60 mins by liquid scintillation counting analysis relative to control; assay type: functional; how it was run: as §2

Chain of Cannabinoid receptor 1 (Homo sapiens) (P21554 whole entry): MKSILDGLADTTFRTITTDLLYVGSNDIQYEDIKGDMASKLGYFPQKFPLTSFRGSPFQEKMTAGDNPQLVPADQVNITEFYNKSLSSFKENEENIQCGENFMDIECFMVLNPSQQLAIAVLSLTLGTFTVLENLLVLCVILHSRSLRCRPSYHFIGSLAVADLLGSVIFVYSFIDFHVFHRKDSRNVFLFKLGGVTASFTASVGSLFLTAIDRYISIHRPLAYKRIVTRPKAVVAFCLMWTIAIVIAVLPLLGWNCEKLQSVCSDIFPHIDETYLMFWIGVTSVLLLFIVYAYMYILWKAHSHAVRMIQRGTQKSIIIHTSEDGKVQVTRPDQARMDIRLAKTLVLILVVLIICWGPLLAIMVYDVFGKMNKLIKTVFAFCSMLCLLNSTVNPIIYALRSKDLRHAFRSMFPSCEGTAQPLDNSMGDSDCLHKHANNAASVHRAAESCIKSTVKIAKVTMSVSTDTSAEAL

Structure (SMILES): CCc1c(C(=O)NCCc2ccc(N(C)C)cc2)oc2ccc(Cl)cc12
Kb [1]: 0.627 µM

Structure (SMILES): CCc1c(C(=O)NCCc2ccc(N3CCCCC3)cc2)[nH]c2ccc(Cl)cc12
Kb [1]: 0.217 µM

Structure (SMILES): CN(C)c1ccc(CCNC(=O)c2cc3cc(Cl)ccc3o2)cc1
Activity [2]: inactive

Structure (SMILES): CCCCCc1c(C(=O)NCc2ccc(N3CCCCC3)cc2)[nH]c2ccc(Cl)cc12
Activity [2]: inactive

Structure (SMILES): CCCCCc1c(C(=O)NC(CO)Cc2ccc(N(C)C)cc2)[nH]c2ccc(Cl)cc12 (stereo not given)
Kb [1]: 1.02 µM

Structure (SMILES): CCCCCc1c(C(=O)NCCc2ccc(N(C)C)cc2)[nH]c2ccc(Cl)cc12
Emax [3]: 36 fmol/mg
inhibition [4]: Dose-dependent effect
inhibition [5]: Dose-dependent effect
inhibition [6]: Active
Kb [1]: 0.167 µM
Emax [7]: 53.4 fmol/mg

Structure (SMILES): CCCCCCCc1c(C(=O)NCCc2ccc(N3CCCCC3)cc2)[nH]c2ccc(Cl)cc12
Kb [1]: 0.651 µM

Structure (SMILES): CCCCCCCCCc1c(C(=O)NCCc2ccc(N3CCCCC3)cc2)[nH]c2ccc(Cl)cc12
inhibition [5]: Dose-dependent effect
Kb [1]: 0.26 µM
inhibition [8]: Active
Emax [9]: 61.4 fmol/mg

Second part, the compound after the results:

Kb [1]: 1.07 µM
Structure (SMILES): O=C(NCCc1ccc(N2CCCCC2)cc1)c1[nH]c2ccc(Cl)cc2c1Cc1ccccc1

Activity [2]: inactive
Structure (SMILES): O=C(NCCc1ccc(N2CCCCC2)cc1)c1[nH]c2ccc(Cl)cc2c1-c1ccccc1

Activity [2]: inactive
Structure (SMILES): O=C(NCCc1ccc(N2CCCCC2)cc1)c1cc2cc(Cl)ccc2o1

Kb [1]: 0.207 µM
Structure (SMILES): CCc1c(C(=O)NCCc2ccc(N(C)C)cc2)[nH]c2ccc(Cl)cc12

Kb [1]: 2.33 µM
Structure (SMILES): CCCCCc1c(C(=O)NCCc2ccc(Oc3ccccc3)cc2)[nH]c2ccc(Cl)cc12

Kb [1]: 2.41 µM
Structure (SMILES): O=C(NCCc1ccc(N2CCCCC2)cc1)c1[nH]c2ccc(Cl)cc2c1CC1CCCCC1

inhibition [5]: Dose-dependent effect
Kb [1]: 0.508 µM
inhibition [8]: Active
Emax [9]: 58.2 fmol/mg
Structure (SMILES): CCCCCc1c(C(=O)NCCc2ccc(N3CCOCC3)cc2)[nH]c2ccc(Cl)cc12

inhibition [5]: Dose-dependent effect
Kb [1]: 2.59 µM
inhibition [8]: Active
Emax [9]: 59.5 fmol/mg
Structure (SMILES): CCc1c(C(=O)NCCc2ccc(N3CCCCC3)cc2)oc2ccc(Cl)cc12
